# Results from ChEMBL document CHEMBL1145287, “Docking and 3-D QSAR studies on indolyl aryl sulfones. Binding mode exploration at the HIV-1 reverse transcriptase non-nucleoside binding site and design of highly active N-(2-hydroxyethyl)carboxamide and N-(2-hydroxyethyl)carbohydrazide derivatives” (J Med Chem, 2005).
# Tested on: C8166
# Assay: Concentration required to reduce the amount of p24 by 90% in C8166 cells infected with an efavirenz-resistant strain EFVR
# Assay type: functional
# Conditions: Homo sapiens
# Summary of the method: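 C8166 cells (1 × 10⁴/well) with serial compound dilutions (200 mM DMSO stock diluted in medium), infected with K103R/V179D/P225H virus selected from IIIB by passage in C8166 cells with efavirenz up to 2 μM (stock 3.0 × 10⁵ CCID₅₀/mL); 37 °C incubation; p24 measured by immunoenzymatic kit; value = concentration giving 90% p24 reduction.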
row,SMILES,EC90 [nM]
1,NC(=O)c1[nH]c2ccc(Cl)cc2c1S(=O)(=O)c1ccccc1 [L-737126],900

# Tested on: MT4
# Assay: Concentration required to achieve 50% protection of infected MT-4 cells from Y181C-HIV-1 strain
# Assay type: functional, cell-based
# Conditions: Homo sapiens
# Summary of the method: (§1)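 MT-4 cells (1 × 10⁴/well, RPMI 1640 + 10% FCS) exposed to serial compound dilutions (200 mM DMSO stock diluted in medium), infected with enough virus to give full cytopathicity by day 4; wt IIIB from H9/IIIB supernatant, Y181C and K103N–Y181C from NNRTI-selected passages.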
row,SMILES,EC50 [nM]
1,NC(=O)c1[nH]c2ccc(Cl)cc2c1S(=O)(=O)c1ccccc1 [L-737126],20

# Tested on: MT4
# Assay: Protection of infected MT-4 cells from wtIIIB-HIV-1-induced cytopathogenicity
# Assay type: functional, cell-based
# Conditions: Homo sapiens
# Summary of the method: (§2)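 MT-4 cells (1 × 10⁴/well, RPMI 1640 with 10% FCS, 37 °C, 5% CO₂) were infected with HIV-1 IIIB (H9/IIIB supernatant) at an inoculum causing complete cytopathicity by day 4, across graded compound concentrations. Viability was read by MTT, with cytotoxicity run in parallel on mock-infected cells. Concentration giving 50% protection reported as the mean of three experiments.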
row,SMILES,EC50 [nM]
1,CC(C)(C)c1ccc(Sc2c(C(N)=O)[nH]c3ccc(Cl)cc23)cc1,8000
2,Cc1cc(C)cc(S(=O)(=O)c2c(C(=O)NN)[nH]c3ccc(Cl)cc23)c1,130
3,NC(=O)c1[nH]c2ccc(Cl)cc2c1S(=O)(=O)c1ccc(F)cc1,14
4,NC(=O)c1[nH]c2ccc(Cl)cc2c1S(=O)(=O)c1cc(Cl)ccc1N,40
5,NNC(=O)c1[nH]c2ccc(Cl)cc2c1Sc1ccccc1,550
6,CCOC(=O)c1[nH]c2ccccc2c1Sc1cc(Cl)ccc1N,≥ 200000
7,CCOC(=O)C(=O)c1cc2ccccc2n1S(=O)(=O)c1cc(Cl)ccc1N,1800
8,NNC(=O)c1[nH]c2ccc(Cl)cc2c1S(=O)(=O)c1ccc(F)cc1,320
9,Cc1cc(C)cc(S(=O)(=O)c2c(C(N)=O)[nH]c3ccc(Cl)cc23)c1,4
10,CCOC(=O)c1[nH]c2ccccc2c1Sc1ccccc1,1400
11,CCOC(=O)C(=O)c1cc2cc(Cl)ccc2n1S(=O)(=O)c1ccc(C)cc1,> 200000
12,NC(=O)c1[nH]c2ccc(Cl)cc2c1Sc1cc(Cl)ccc1N,1600
13,Cc1ccc(S(=O)(=O)c2c(C(N)=O)[nH]c3ccc(Cl)cc23)c(C)c1,4
14,CC(C)c1ccc(Sc2c(C(N)=O)[nH]c3ccc(Cl)cc23)cc1,1900
15,Cc1cc(C)cc(S(=O)(=O)c2c(C(N)=O)[nH]c3ccc(Br)cc23)c1,2
16,Cc1ccc(Sc2c(C(=O)NN)[nH]c3ccc(Cl)cc23)cc1,1500
17,Cc1ccc(S(=O)(=O)c2c(C(=O)NN)[nH]c3ccc(Cl)cc23)cc1,50
18,O=Cc1cc2ccccc2n1S(=O)(=O)c1ccccc1,> 150000
19,CCOC(=O)c1[nH]c2ccc(Cl)cc2c1Sc1cc(Cl)ccc1N,2500
20,NC(=O)c1[nH]c2ccc(Cl)cc2c1Sc1ccccc1,20
21,CC(=O)c1ccc2[nH]c(C(N)=O)c(S(=O)(=O)c3cc(C)cc(C)c3)c2c1,15
22,NC(=O)c1[nH]c2ccccc2c1Sc1ccccc1,1400
23,CCOC(=O)C(=O)c1cc2cc(Cl)ccc2n1S(=O)(=O)c1ccccc1,> 200000
24,NC(=O)c1[nH]c2ccccc2c1S(=O)(=O)c1ccccc1,180

row,SMILES,EC50 [nM]
1,CCOC(=O)c1[nH]c2ccc(Cl)cc2c1S(=O)(=O)c1cc(Cl)ccc1N,1900
2,NNC(=O)c1[nH]c2ccc(Cl)cc2c1S(=O)(=O)c1cc(Cl)ccc1N,300
3,CC(C)c1ccc(S(=O)(=O)c2c(C(N)=O)[nH]c3ccc(Cl)cc23)cc1,80
4,NC(=O)C(=O)c1cc2cc(Cl)ccc2n1S(=O)(=O)c1ccccc1,66600
5,Cc1ccccc1S(=O)(=O)c1c(C(N)=O)[nH]c2ccc(Cl)cc12,1
6,NC(=O)c1[nH]c2ccc(Cl)cc2c1S(=O)(=O)c1ccccc1 [L-737126],1
7,CCOC(=O)C(=O)c1cc2ccccc2n1S(=O)(=O)c1cc(Cl)ccc1[N+](=O)[O-],> 100000
8,NC(=O)c1[nH]c2ccccc2c1Sc1cc(Cl)ccc1N,9000
9,CCOC(=O)C(=O)c1cc2cc(Cl)ccc2n1S(=O)(=O)c1ccc(Cl)cc1,> 200000
10,Cc1ccc(S(=O)(=O)c2c(C(N)=O)[nH]c3ccc(Cl)cc23)cc1,3
11,CCOC(=O)C(=O)c1cc2cc(Cl)ccc2n1S(=O)(=O)c1cc(Cl)ccc1N,8300
12,NNC(=O)C(=O)c1cc2ccccc2n1S(=O)(=O)c1ccccc1,> 200000
13,Cc1ccccc1Sc1c(C(N)=O)[nH]c2ccc(Cl)cc12,300
14,CC(C)(C)c1ccc(S(=O)(=O)c2c(C(N)=O)[nH]c3ccc(Cl)cc23)cc1,130
15,CCOC(=O)c1[nH]c2ccc(Cl)cc2c1S(=O)(=O)c1ccccc1N,> 200000
16,NNC(=O)c1[nH]c2ccc(Cl)cc2c1S(=O)(=O)c1ccccc1,10
17,Cc1cc(C)cc(Sc2c(C(N)=O)[nH]c3ccc(Cl)cc23)c1,6
18,Cc1cc(C)cc(S(=O)(=O)c2c(C(N)=O)[nH]c3ccc(C(C)O)cc23)c1 (configuration not stated),25
19,CCOC(=O)C(=O)c1cc2ccccc2n1S(=O)(=O)c1ccccc1[N+](=O)[O-],1800
20,NC(=O)c1[nH]c2ccc(Cl)cc2c1Sc1ccc(F)cc1,1400
21,NC(=O)c1[nH]c2ccccc2c1S(=O)(=O)c1cc(Cl)ccc1N,300
22,O=Cc1cc2cc(Cl)ccc2n1S(=O)(=O)c1ccccc1,> 75000
23,CCOC(=O)c1c(C=O)n(S(=O)(=O)c2ccccc2)c2ccccc12,> 32000
24,CCOC(=O)c1[nH]c2ccc(Cl)cc2c1Sc1ccccc1N,2300

row,SMILES,EC50 [nM]
1,CCOC(=O)C(=O)c1cc2cc(Cl)ccc2n1S(=O)(=O)c1cc(Cl)ccc1[N+](=O)[O-],> 31000
2,NC(=O)c1[nH]c2ccc(Cl)cc2c1Sc1c(Cl)cccc1Cl,1200
3,NNC(=O)c1[nH]c2ccccc2c1S(=O)(=O)c1ccccc1,530
4,NNC(=O)c1[nH]c2ccc(Cl)cc2c1S(=O)(=O)c1ccc(Cl)cc1,190
5,CCOC(=O)c1[nH]c2ccccc2c1S(=O)(=O)c1cc(Cl)ccc1N,2500
6,Cc1ccc(Sc2c(C(N)=O)[nH]c3ccc(Cl)cc23)cc1,> 450
7,NC(=O)c1c(C=O)n(S(=O)(=O)c2ccccc2)c2ccc(Cl)cc12,≥ 200000
8,NNC(=O)c1[nH]c2ccc(Cl)cc2c1Sc1cc(Cl)ccc1N,> 13000
9,CCOC(=O)C(=O)c1cc2ccccc2n1S(=O)(=O)c1ccc(Cl)cc1,> 100000
10,CCOC(=O)c1c(C=O)n(S(=O)(=O)c2ccccc2)c2ccc(Cl)cc12,> 42000
11,NC(=O)c1[nH]c2ccc(Cl)cc2c1S(=O)(=O)c1ccc(Cl)cc1,11
12,NNC(=O)c1[nH]c2ccc(Cl)cc2c1Sc1ccc(F)cc1,5000
13,NC(=O)c1[nH]c2ccc(Cl)cc2c1S(=O)(=O)c1c(Cl)cccc1Cl,100
14,CCOC(=O)c1[nH]c2ccccc2c1Sc1ccccc1N,> 200000
15,CC(C)OC(=O)c1c(C=O)n(S(=O)(=O)c2ccccc2)c2ccccc12,> 54000
16,NNC(=O)c1[nH]c2ccc(Cl)cc2c1Sc1ccc(Cl)cc1,10000
17,Cc1cccc(S(=O)(=O)c2c(C(N)=O)[nH]c3ccc(Cl)cc23)c1,1
18,CCOC(=O)c1[nH]c2ccccc2c1S(=O)(=O)c1ccccc1,3700
19,NC(=O)c1[nH]c2ccc(Cl)cc2c1Sc1ccc(Cl)cc1,3100
20,CC(C)OC(=O)c1c(C=O)n(S(=O)(=O)c2ccccc2)c2ccc(Cl)cc12,> 200000
21,NC(=O)c1c(C=O)n(S(=O)(=O)c2ccccc2)c2ccccc12,> 32000
22,NC(=O)C(=O)c1cc2ccccc2n1S(=O)(=O)c1ccccc1,15000

# Tested on: MT4
# Assay: Concentration required for 50% protection of infected MT-4 cells from wtIIIB-HIV-1-induced cytopathogenicity was determined by the MTT method
# Assay type: functional, cell-based
# Conditions: Homo sapiens
# Summary of the method: as §2
row,SMILES,EC50 [nM]
1,Cc1ccc(Sc2c(C(=O)NNCCO)[nH]c3ccc(Cl)cc23)c(C)c1,2290
2,O=[N+]([O-])c1ccc(Cl)cc1S(=O)(=O)n1ccc2ccccc21,3980
3,Cc1ccc(S(=O)(=O)c2c(C(=O)NCCO)[nH]c3ccc(Cl)cc23)c(C)c1,10
4,Nc1cc(Cl)ccc1S(=O)(=O)n1ccc2ccccc21,74100
5,O=C(NCCO)c1[nH]c2ccc(Cl)cc2c1Sc1ccccc1,129
6,O=[N+]([O-])c1ccc(Cl)c(S(=O)(=O)n2ccc3ccccc32)c1,6030
7,O=[N+]([O-])c1cc(Cl)ccc1S(=O)(=O)n1ccc2ccccc21,15800
8,Cc1cccc(S(=O)(=O)c2c(C(=O)NNCCO)[nH]c3ccc(Cl)cc23)c1,10

# Tested on: MT4
# Assay: Concentration required to achieve 50% protection of infected MT-4 cells from K103N-Y181C
# Assay type: functional, cell-based
# Conditions: Homo sapiens
# Summary of the method: as §1
row,SMILES,EC50 [nM]
1,NC(=O)c1[nH]c2ccc(Cl)cc2c1S(=O)(=O)c1ccccc1 [L-737126],8000

# Tested on: C8166
# Assay: Concentration required to reduce the amount of p24 by 90% in wtIIIB-HIV-1-infected C8166 cells
# Assay type: functional
# Conditions: Homo sapiens
# Summary of the method: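 Acute infection of C8166 cells (1 × 10⁴/well, RPMI 1640 with 10% FCS, 37 °C, 5% CO₂) by HIV-1 IIIB from persistently infected H9/IIIB supernatant, with a virus inoculum sized to cause complete cytopathicity at day 4, in the presence of serially diluted compound (DMSO stock diluted in medium). p24 antigen was measured by immunoenzymatic kit. Concentration giving 90% reduction of p24 reported.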
row,SMILES,EC90 [nM]
1,NC(=O)c1[nH]c2ccc(Cl)cc2c1S(=O)(=O)c1ccccc1 [L-737126],0.7
